Tests used:
Type in all cases: functional
NCI-H522 = assay: Growth inhibition of human NCI-H522 cells
How it was run: (§1)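 Five-dose testing was run within the NCI (Bethesda) in vitro Anticancer Screen Program on a panel of 53 human tumour cell lines from nine cancer types. Growth inhibition is reported as GI50.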

OVCAR-5 = assay: Growth inhibition of human OVCAR5 cells; how it was run: as §1
SNB-19 = assay: Growth inhibition of human SNB19 cells
How it was run: (§2)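 Compounds that passed a preliminary screen were tested at five doses in the NCI (Bethesda) in vitro Anticancer Screen Program against a 53-line human tumour panel spanning leukemia, lung, colon, CNS, melanoma, ovarian, renal, prostate and breast. Growth inhibition is reported as GI50.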

UO-31 = assay: Growth inhibition of human UO31 cells; how it was run: as §2
MCF7 [1] = assay: Cell cycle arrest in human MCF7 cells assessed as accumulation at G0 phase at 30 uM after 24 hrs by FACS analysis
How it was run: (§3)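 MCF-7 cells were treated at 30 µM for 24 h alongside a DMSO control. Fractions in G0, G1, S and G2/M phases were measured by FACS, and values are means of three experiments.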

SF-539 = assay: Growth inhibition of human SF539 cells; how it was run: as §1
MDA-MB-435 = assay: Growth inhibition of human MDA-MB-435 cells; how it was run: as §1
BT-549 = assay: Growth inhibition of human BT549 cells; how it was run: as §1
SN12C = assay: Growth inhibition of human SN12C cells; how it was run: as §2
HCT-116 = assay: Growth inhibition of human HCT116 cells; how it was run: as §1
A498 = assay: Growth inhibition of human A498 cells; how it was run: as §1
OVCAR-3 = assay: Growth inhibition of human OVCAR-3 cells; how it was run: as §1
SK-MEL-28 = assay: Growth inhibition of human SK-MEL-28 cells; how it was run: as §1
KM12 = assay: Growth inhibition of human KM12 cells; how it was run: as §1
K562 = assay: Growth inhibition of human K562 cells; how it was run: as §1
786-0 = assay: Growth inhibition of human 786-0 cells; how it was run: as §1
T47D = assay: Growth inhibition of human T47D cells; how it was run: as §2
SK-MEL-2 = assay: Growth inhibition of human SK-MEL-2 cells; how it was run: as §1
LOX IMVI = assay: Growth inhibition of human LOXIMVI cells; how it was run: as §1
SK-MEL-5 = assay: Growth inhibition of human SK-MEL-5 cells; how it was run: as §1
MCF7 [2] = assay: Cell cycle arrest in human MCF7 cells assessed as accumulation at G2/M phase at 30 uM after 24 hrs by FACS analysis; how it was run: as §3
COLO 205 = assay: Growth inhibition of human COLO205 cells; how it was run: as §1
MCF7 [3] = assay: Cell cycle arrest in human MCF7 cells assessed as accumulation at G1 phase at 30 uM after 24 hrs by FACS analysis; how it was run: as §3
UACC-257 = assay: Growth inhibition of human UACC257 cells; how it was run: as §2
RXF 393 = assay: Growth inhibition of human RXF393 cells; how it was run: as §1
SK-OV-3 = assay: Growth inhibition of human SKOV3 cells; how it was run: as §2
[4] = Growth inhibition of human RPMI8266 cells; how it was run: as §1
MCF7 [5] = assay: Cell cycle arrest in human MCF7 cells assessed as accumulation at S phase at 30 uM after 24 hrs by FACS analysis; how it was run: as §3
MCF7 [6] = assay: Growth inhibition of human MCF7 cells; how it was run: as §1
NCI-H460 = assay: Growth inhibition of human NCI-H460 cells; how it was run: as §1
UACC-62 = assay: Growth inhibition of human UACC62 cells; how it was run: as §2
ACHN = assay: Growth inhibition of human ACHN cells; how it was run: as §1
HCC 2998 = assay: Growth inhibition of human HCC2998 cells; how it was run: as §1
SNB-75 = assay: Growth inhibition of human SNB75 cells; how it was run: as §2
NCI/ADR-RES = assay: Growth inhibition of human NCI/ADR-RES cells; how it was run: as §1
NCI-H23 = assay: Growth inhibition of human NCI-H23 cells; how it was run: as §1
MDA-MB-231 = assay: Growth inhibition of human MDA-MB-231 cells; how it was run: as §1
SW-620 = assay: Growth inhibition of human SW620 cells; how it was run: as §2
U-251 = assay: Growth inhibition of human U251 cells; how it was run: as §2
HCT-15 = assay: Growth inhibition of human HCT15 cells; how it was run: as §1
A549 = assay: Growth inhibition of human A549 cells; how it was run: as §1
NCI-H226 = assay: Growth inhibition of human NCI-H226 cells; how it was run: as §1
M14 = assay: Growth inhibition of human M14 cells; how it was run: as §1
OVCAR-8 = assay: Growth inhibition of human OVCAR8 cells; how it was run: as §1
HOP-62 = assay: Growth inhibition of human HOP62 cells; how it was run: as §1
HT-29 = assay: Growth inhibition of human HT-29 cells; how it was run: as §1
MCF7 [7] = assay: Cell cycle arrest in human MCF7 cells assessed as accumulation at G0 phase at 10 uM after 24 hrs by FACS analysis
How it was run: (§4)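 MCF-7 breast carcinoma cells were exposed to 10 µM test compound for 24 h, with DMSO as the vehicle control. Cell-cycle distribution was read by FACS as the percentage of cells in G0, G1, S and G2/M.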

MCF7 [8] = assay: Cell cycle arrest in human MCF7 cells assessed as accumulation at S phase at 10 uM after 24 hrs by FACS analysis; how it was run: as §4
MCF7 [9] = assay: Cell cycle arrest in human MCF7 cells assessed as accumulation at G1 phase at 10 uM after 24 hrs by FACS analysis; how it was run: as §4
TK-10 = assay: Growth inhibition of human TK10 cells; how it was run: as §2
MCF7 [10] = assay: Cell cycle arrest in human MCF7 cells assessed as accumulation at G2/M phase at 10 uM after 24 hrs by FACS analysis; how it was run: as §4
Malme-3M = assay: Growth inhibition of human MALME-3M cells; how it was run: as §1
CAKI-1 = assay: Growth inhibition of human Caki1 cells; how it was run: as §1
HOP-92 = assay: Growth inhibition of human HOP92 cells; how it was run: as §1
SF-295 = assay: Growth inhibition of human SF295 cells; how it was run: as §1
NCI-H322M = assay: Growth inhibition of human NCI-H322M cells; how it was run: as §1
EKVX = assay: Growth inhibition of human EKVX cells; how it was run: as §1
OVCAR-4 = assay: Growth inhibition of human OVCAR4 cells; how it was run: as §1
SF-268 = assay: Growth inhibition of human SF268 cells; how it was run: as §1
[11] = Growth inhibition of human Hs 578T cells; how it was run: as §1
PC-3 = assay: Growth inhibition of human PC3 cells; how it was run: as §1

## O=C(/C=C/c1cccc(O)c1)c1cccc(-n2cc(-c3ccc(Cl)cc3)[nH]c2=O)c1
NCI-H522
  GI50: 1.65 µM
OVCAR-5
  GI50: 2.19 µM
SNB-19
  GI50: 1.92 µM
UO-31
  GI50: 0.55 µM
MCF7 [1]
  Activity: 17.17%
SF-539
  GI50: 1.68 µM
MDA-MB-435
  GI50: 2.06 µM
BT-549
  GI50: 1.45 µM
SN12C
  GI50: 1.95 µM
HCT-116
  GI50: 1.23 µM
A498
  GI50: 3.71 µM
OVCAR-3
  GI50: 1.56 µM
SK-MEL-28
  GI50: 3.64 µM
KM12
  GI50: 1.34 µM
K562
  GI50: 0.4 µM
786-0
  GI50: 1.57 µM
T47D
  GI50: 1.92 µM
SK-MEL-2
  GI50: 2.07 µM
LOX IMVI
  GI50: 1.57 µM
SK-MEL-5
  GI50: 1.53 µM
MCF7 [2]
  Activity: 10.8%
COLO 205
  GI50: 2.29 µM
MCF7 [3]
  Activity: 58.33%
UACC-257
  GI50: 4.07 µM
RXF 393
  GI50: 1.51 µM
SK-OV-3
  GI50: 4.21 µM
[4]
  GI50: 1.55 µM
MCF7 [5]
  Activity: 13.7%
MCF7 [6]
  GI50: 1.27 µM
NCI-H460
  GI50: 2.41 µM
UACC-62
  GI50: 1.85 µM
ACHN
  GI50: 1.84 µM
HCC 2998
  GI50: 13.7 µM
SNB-75
  GI50: 1.46 µM
NCI/ADR-RES
  GI50: 2.2 µM
NCI-H23
  GI50: 2.78 µM
MDA-MB-231
  GI50: 3.35 µM
SW-620
  GI50: 1.62 µM
U-251
  GI50: 0.58 µM
HCT-15
  GI50: 2.33 µM
A549
  GI50: 3.55 µM
NCI-H226
  GI50: 2.31 µM
M14
  GI50: 2.01 µM
OVCAR-8
  GI50: 0.99 µM
HOP-62
  GI50: 2.36 µM
HT-29
  GI50: 1.9 µM
MCF7 [7]
  Activity: 3.1%
MCF7 [8]
  Activity: 13.92%
MCF7 [9]
  Activity: 59.35%
TK-10
  GI50: 2.83 µM
MCF7 [10]
  Activity: 23.63%
Malme-3M
  GI50: 1.83 µM
CAKI-1
  GI50: 1.72 µM
HOP-92
  GI50: 1.6 µM
SF-295
  GI50: 1.79 µM
NCI-H322M
  GI50: 2.52 µM
EKVX
  GI50: 2.4 µM
OVCAR-4
  GI50: 2.21 µM
SF-268
  GI50: 1.78 µM
[11]
  GI50: 4 µM

## O=C(/C=C/c1cccc(O)c1)c1cccc(-n2cc(-c3ccccc3)[nH]c2=O)c1
OVCAR-5
  GI50: 5.44 µM
SNB-19
  GI50: 10.9 µM
UO-31
  GI50: 2.16 µM
MCF7 [1]
  Activity: 11.07%
SF-539
  GI50: 1.98 µM
MDA-MB-435
  GI50: 3.12 µM
BT-549
  GI50: 9.32 µM
SN12C
  GI50: 3.14 µM
HCT-116
  GI50: 3.02 µM
A498
  GI50: 14.3 µM
OVCAR-3
  GI50: 3.08 µM
SK-MEL-28
  GI50: 5.63 µM
KM12
  GI50: 1.83 µM
K562
  GI50: 3.35 µM
786-0
  GI50: 2.98 µM
T47D
  GI50: 4.24 µM
SK-MEL-2
  GI50: 8.26 µM
LOX IMVI
  GI50: 1.85 µM
SK-MEL-5
  GI50: 3.18 µM
MCF7 [2]
  Activity: 17.8%
COLO 205
  GI50: 2.01 µM
MCF7 [3]
  Activity: 53.92%
UACC-257
  GI50: 7.68 µM
RXF 393
  GI50: 1.89 µM
SK-OV-3
  GI50: 11.1 µM
[4]
  GI50: 2.15 µM
MCF7 [5]
  Activity: 17.21%
MCF7 [6]
  GI50: 2.47 µM
NCI-H460
  GI50: 2.49 µM
UACC-62
  GI50: 3.65 µM
ACHN
  GI50: 2.76 µM
HCC 2998
  GI50: 4.09 µM
PC-3
  GI50: 2.82 µM
SNB-75
  GI50: 12.1 µM
NCI/ADR-RES
  GI50: 3.73 µM
NCI-H23
  GI50: 3.35 µM
MDA-MB-231
  GI50: 3.86 µM
SW-620
  GI50: 2.41 µM
U-251
  GI50: 1.61 µM
HCT-15
  GI50: 3.1 µM
A549
  GI50: 3.89 µM
NCI-H226
  GI50: 24.8 µM
M14
  GI50: 4.53 µM
OVCAR-8
  GI50: 2.8 µM
HOP-62
  GI50: 6.93 µM
HT-29
  GI50: 3.33 µM
MCF7 [7]
  Activity: 2.1%
MCF7 [8]
  Activity: 18.48%
MCF7 [9]
  Activity: 57.26%
MCF7 [10]
  Activity: 22.16%
Malme-3M
  GI50: 6.21 µM
CAKI-1
  GI50: 13.3 µM
HOP-92
  GI50: 5.04 µM
SF-295
  GI50: 18.2 µM
NCI-H322M
  GI50: 10.6 µM
EKVX
  GI50: 15.6 µM
OVCAR-4
  GI50: 5.3 µM
SF-268
  GI50: 4.53 µM
[11]
  GI50: 6.14 µM
